TRPC4 inh: inhibitors of mouse TRPC4 channel, primary screen, Fluo4 calcium, HEK293 TRPC4beta/mu-opioid cells; AID 2247, 2010; 300,000 compounds, 0.39% hits; DAMGO-evoked Fluo4 calcium flux; hits give low values; B-score at 10 µM;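 active = B-score over 3 SD under the library average, no early fluorescence shift, positive overall ratio signal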
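test system = HEK293 cells with stable TRPC4beta plus mu-opioid receptor expression | detection = Fluo4 Ca2+ flux fluorescence | read-out = integrated fluorescence ratio relative to baseline, converted to per-well B score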
TRPC6 inhibitor: mouse TRPC6 channel inhibitors, primary screen, cell-based, HEK293, membrane potential dye | Short transient receptor potential channel 6 (Mus musculus), Q61143 | ACh-evoked depolarization; hits give low values | B-score at 10 µM | 310,000 compounds, 1.1% hits;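 active = B-score under library mean minus 3 SD, initial fluorescence not abnormally high, positive integrated signal ratio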;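 note: B-score derived from integrated fluorescence ratio over the kinetic read; more negative B-score means stronger inhibition of depolarization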
Target sequence (Q61143 whole entry, looked up): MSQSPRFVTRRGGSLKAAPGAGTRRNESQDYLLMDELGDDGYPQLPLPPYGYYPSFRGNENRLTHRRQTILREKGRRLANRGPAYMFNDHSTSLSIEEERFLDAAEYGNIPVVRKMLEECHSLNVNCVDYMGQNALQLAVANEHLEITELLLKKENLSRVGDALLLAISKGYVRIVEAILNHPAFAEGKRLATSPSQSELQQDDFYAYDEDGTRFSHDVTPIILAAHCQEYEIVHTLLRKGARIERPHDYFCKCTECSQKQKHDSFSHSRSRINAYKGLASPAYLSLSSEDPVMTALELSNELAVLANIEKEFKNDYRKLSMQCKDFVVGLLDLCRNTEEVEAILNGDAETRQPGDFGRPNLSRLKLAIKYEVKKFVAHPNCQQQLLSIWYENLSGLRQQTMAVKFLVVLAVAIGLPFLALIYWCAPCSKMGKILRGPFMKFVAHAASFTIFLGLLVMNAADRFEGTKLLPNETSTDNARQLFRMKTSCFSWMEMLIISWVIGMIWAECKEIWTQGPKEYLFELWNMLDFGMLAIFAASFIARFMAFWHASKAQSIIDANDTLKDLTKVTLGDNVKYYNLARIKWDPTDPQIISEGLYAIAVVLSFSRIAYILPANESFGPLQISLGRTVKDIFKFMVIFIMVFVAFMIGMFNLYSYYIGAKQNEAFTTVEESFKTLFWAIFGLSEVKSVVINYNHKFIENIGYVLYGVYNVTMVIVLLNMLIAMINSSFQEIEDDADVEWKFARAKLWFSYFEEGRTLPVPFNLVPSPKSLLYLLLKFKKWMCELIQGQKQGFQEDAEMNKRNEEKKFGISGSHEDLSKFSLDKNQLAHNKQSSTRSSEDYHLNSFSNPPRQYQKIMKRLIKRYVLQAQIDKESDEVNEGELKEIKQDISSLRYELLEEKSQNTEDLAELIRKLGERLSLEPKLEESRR
TRPC6 activator: mouse TRPC6 channel activators, primary screen, cell-based, HEK293, membrane potential dye | Short transient receptor potential channel 6 (Mus musculus), Q61143 | HEK293-TRPC6 membrane potential dye fluorescence; hits give high values | B-score at 10 µM | 310,000 compounds, 0.13% hits | AID 2550, 2010;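 active = B-score of the integrated fluorescence ratio above library mean plus 3 SD, and starting fluorescence ratio within library mean plus 5 SD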;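 note: higher score means more depolarization so channel activation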
DSG3 Ab inh: inhibitors of pemphigus antibody binding to DSG3, primary screen, biochemical, bead-based, flow cytometry, scFv-GFP. Desmoglein-3 (Homo sapiens), P32926. DSG3-coupled beads, scFv-anti-DSG3-GFP binding; hits give low values. binding (percent of control), % at 10 µM. 310,000 compounds, 0.48% hits. AID 588358, 2011;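 active = binding more than 3 SD below its plate's average and above zero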;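 note: hits lower antibody fragment binding to DSG3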
TRPC4 act: activators of mouse TRPC4 channel, primary screen, Fluo4 calcium, HEK293 TRPC4beta/mu-opioid cells | Short transient receptor potential channel 4 (Mus musculus), Q9QUQ5 | Fluo4 calcium fluorescence; hits give high values | B-score at 10 µM | 310,000 compounds, 0.49% hits | AID 2237, 2010;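 active = B-score above 5 SD of library B-scores, and initial fluorescence ratio not above library mean plus 5 SD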;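 note: positive B-score marks a calcium rise read as TRPC4 activation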
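Assay system – TRPC4beta and mu-opioid receptor HEK293 stable cells · Measured by – Fluo4 fluorescence, kinetic · Schedule – dye loading 45 min room temperature, 110 s kinetic read · Read-out – B-scored integrated calcium fluorescence ratio · Controls – buffer and maximal DAMGO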
TRPC4 PAM: positive allosteric modulators of TRPC4, primary screen, cell-based, mouse TRPC4beta, HEK293 mu-opioid, Fluo-4 calcium | B-score at 10 µM | 310,000 compounds, 0.42% hits | Short transient receptor potential channel 4 (Mus musculus), Q9QUQ5 | DAMGO EC20, Fluo-4 Ca2+ flux; hits give high values;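 active = B-score of calcium response area above 5 SD of library B-scores, with initial fluorescence ratio within 5 SD of library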
TRPC4 sel inh 2: mouse TRPC4 off-target activity of TRPC6 inhibitors, second screen. shares compounds with TRPC6 inhibitor. HEK293 TRPC4/MOR, membrane potential dye fluorescence; channel activated by saturating DAMGO dose. 920 compounds, 42% hits. inhibition, % at 10 µM;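 active = compounds whose fluorescence signal differed from control wells by over 3 SD, either direction, in both duplicate plates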
TRPC4 spec: mouse TRPC4 modulation by TRPC6 hits, confirmation, selectivity assay for TRPC6 inhibitor project, cell-based, HEK293 TRPC4/mu-opioid, membrane potential dye; AID 2777, 2010; activity change, negative = inhibition, % at 10 µM; 920 compounds, 61% hits; shares compounds with TRPC6 inhibitor; membrane potential fluorescence;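 active = rise or fall in signal beyond 3 SD of buffer-only wells in both replicate plates, either sign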;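 note: integrated kinetic ratio of fluorescence range over baseline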
HEK293 MPD ctr 2-1: nonspecific membrane potential effects, parental HEK293, confirmation, counter-screen for TRPC6 inhibitor project, cell-based, second counter screen. shares compounds with TRPC6 inhibitor. parental HEK293 membrane potential dye fluorescence; maximal acetylcholine challenge after compound addition. signal change vs control, % at 10 µM. 920 compounds, 31% hits. AID 2779, 2010;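 active = membrane potential signal moving either way by over 3 SD of the maximum-effect control, in both duplicate plates, meaning non-specific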
HEK293 MPD ctr-1: membrane potential modulation in parental HEK293, confirmation, counter-screen for TRPC6 inhibitor project, cell-based; 920 compounds, 60% hits; AID 2780, 2010; parental HEK293 membrane potential dye fluorescence; shares compounds with TRPC6 inhibitor; membrane potential signal change, % at 10 µM;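 active = membrane potential signal shifting up or down by more than 3 SD of buffer-only wells, on both duplicate plates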
HEK293 MPD ctr-2: parental HEK293 membrane potential modulation, confirmation, counter-screen for TRPC6 modulator project, cell-based; AID 488924, 2010; shares compounds with TRPC6 inhibitor; membrane potential dye fluorescence; 2,400 compounds, 51% hits; membrane potential signal change, % at 10 µM;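 active = membrane potential signal moves up or down beyond 5 SD from buffer-only wells, on both duplicate plates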
HEK293 MPD ctr 2-2: parental HEK293 nonspecific activity of TRPC6 modulators, second screen; shares compounds with TRPC6 inhibitor; membrane potential dye fluorescence; after compound, maximal acetylcholine stimulation; inhibition, % at 10 µM; 2,400 compounds, 14% hits; AID 488926;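 active = membrane potential signal drops by more than 5 SD from the mean control signal, in both duplicate plates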
TRPC4/MOR mod: TRPC4 modulation by TRPC6 hit compounds, confirmation, selectivity assay for TRPC6 modulator project, cell-based, HEK293 TRPC4/mu-opioid, membrane potential dye, mouse; shares compounds with TRPC6 inhibitor; membrane potential fluorescence; percent change from control (negative = decrease, positive = increase), % at 10 µM; 2,400 compounds, 69% hits; AID 488927, 2010;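 active = membrane potential signal moved up or down beyond 5 SD of buffer control wells, in both duplicate plates, actives on both sides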
TRPC4 ctr inh 2: second selectivity test of TRPC6 modulators against mouse TRPC4 | inhibition, % at 10 µM | HEK293 TRPC4/mu-opioid, membrane potential dye fluorescence; stimulated with maximal-effect DAMGO | 2,400 compounds, 55% hits | shares compounds with TRPC6 inhibitor;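 active = drop in membrane potential signal beyond 5 SD of the control wells in both duplicate plates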;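 note: TRPC4 counter screen for TRPC6 hits run under conditions tuned for TRPC6 not TRPC4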
TRPC6 block conf: mouse TRPC6 channel inhibitors, confirmation, HEK293 cells, membrane potential dye, duplicate; 3,300 compounds, 43% hits; inhibition, % at 10 µM; shares compounds with TRPC6 inhibitor; ACh-evoked depolarization;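 active = fluorescence ratio falls more than 5 SD below the full-stimulation control mean, in both duplicate runs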;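 note: integrated fluorescence ratio of peak minus minimum over baseline after agonist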
TRPC6 act confirm: mouse TRPC6 channel activators, confirmation, HEK293 cells, membrane potential dye, duplicate. shares compounds with TRPC6 inhibitor. 2,800 compounds, 11% hits. activation, % at 10 µM. HEK293-TRPC6 membrane potential dye fluorescence, FDSS;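 active = ratio signal rise beyond 5 SD above unstimulated control wells' mean, seen in both duplicate runs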
Numbers stand for hits. Sampled rows, rich in hits. Any-hit rate of the full collection: about 2.5%.

How did Cc1cc(OCC(=O)Nc2ccc(S(=O)(=O)N3CCN(C)CC3)cc2)ccc1Cl do in these assays?
TRPC4 inh: inactive; TRPC6 inhibitor: inactive; TRPC6 activator: inactive; DSG3 Ab inh: inactive; TRPC4 act: inactive; TRPC4 PAM: inactive

How did CCOc1ccc(-n2c(SCC(N)=O)nc3sc4c(c3c2=O)CCN(C)C4)cc1 do in these assays?
TRPC4 inh: inactive; TRPC6 inhibitor: inactive; TRPC6 activator: inactive; TRPC4 act: inactive; TRPC4 PAM: inactive

What do the screens show for `COc1ccc(C2CC3(CC(C)(C)NC(SC)=N3)Oc3cc(O)cc(C)c32)cc1` (configuration not stated)?
TRPC4 inh: inactive; TRPC6 inhibitor: inactive; TRPC6 activator: inactive; DSG3 Ab inh: inactive; TRPC4 act: inactive; TRPC4 PAM: inactive

How did CCC(=O)N1N=C(c2ccccc2)CC1c1ccccc1 (configuration not stated) do in these assays?
TRPC4 inh: inactive; TRPC6 inhibitor: inactive; TRPC6 activator: inactive; DSG3 Ab inh: inactive; TRPC4 act: inactive; TRPC4 PAM: inactive

Results for CN(C)Cc1c(-c2ccc(Cl)cc2)nc2ccc(Cl)cn12 ?
TRPC4 inh: inactive; TRPC6 inhibitor: inactive; TRPC6 activator: inactive; DSG3 Ab inh: inactive; TRPC4 act: inactive; TRPC4 PAM: inactive

What do the screens show for `CSCC[C@H](NC(=O)[C@@H]1Cc2ccccc2CN1)C(=O)Nc1ccc2c(c1)OCCO2`?
TRPC4 inh: inactive; TRPC6 inhibitor: inactive; TRPC6 activator: inactive; DSG3 Ab inh: inactive; TRPC4 act: inactive; TRPC4 PAM: inactive

Results for Cc1ccc(OCCCCCCN2CCNCC2)c(Br)c1 ?
TRPC4 inh: inactive; TRPC6 inhibitor: -9; TRPC6 activator: inactive; DSG3 Ab inh: inactive; TRPC4 act: inactive; TRPC4 PAM: inactive; TRPC4 sel inh 2: 52%; TRPC4 spec: 1.3%; HEK293 MPD ctr 2-1: inactive; HEK293 MPD ctr-1: 6.4%; TRPC6 block conf: 70%; TRPC6 act confirm: inactive

How did C/C(=N/OC(=O)c1c(-c2ccccc2Cl)noc1C)c1cnccn1 do in these assays?
TRPC4 inh: inactive; TRPC6 inhibitor: -6; TRPC6 activator: inactive; DSG3 Ab inh: inactive; TRPC4 act: inactive; TRPC4 PAM: inactive; HEK293 MPD ctr-2: 108%; HEK293 MPD ctr 2-2: inactive; TRPC4/MOR mod: 21%; TRPC4 ctr inh 2: inactive; TRPC6 block conf: 52%

What do the screens show for `CCOC(=O)C1=NN(C(=O)c2ccc(OC)cc2)C(O)(c2ccc(Cl)cc2)C1` (configuration not stated)?
TRPC4 inh: inactive; TRPC6 inhibitor: inactive; TRPC6 activator: 17; DSG3 Ab inh: inactive; TRPC4 act: 70; TRPC4 PAM: inactive; HEK293 MPD ctr-2: 344%; HEK293 MPD ctr 2-2: inactive; TRPC4/MOR mod: 76%; TRPC4 ctr inh 2: inactive; TRPC6 act confirm: 209%

Results for CCOC(=O)c1c(-c2cccc([N+](=O)[O-])c2)csc1N ?
TRPC4 inh: inactive; TRPC6 inhibitor: inactive; TRPC6 activator: inactive; DSG3 Ab inh: inactive; TRPC4 act: inactive; TRPC4 PAM: inactive

What do the screens show for `CC(CCc1ccccc1)NCc1cccc2ccccc12` (configuration not stated)?
TRPC4 inh: inactive; TRPC6 inhibitor: -7.4; TRPC6 activator: inactive; DSG3 Ab inh: inactive; TRPC4 act: inactive; TRPC4 PAM: inactive; TRPC4 sel inh 2: inactive; TRPC4 spec: 32%; HEK293 MPD ctr 2-1: inactive; HEK293 MPD ctr-1: 15%; TRPC6 block conf: 67%

Results for O=C(CNC(=O)c1ccccc1)OCc1nnc(-c2ccccc2)o1 ?
TRPC4 inh: inactive; TRPC6 inhibitor: inactive; TRPC6 activator: inactive; DSG3 Ab inh: inactive; TRPC4 act: inactive; TRPC4 PAM: inactive

How did Cc1cccc(Oc2ccccc2NC(=O)C2=COCCO2)c1 do in these assays?
DSG3 Ab inh: inactive

Compound activity from PubChem BioAssay.
